Among the data in ChEMBL document CHEMBL4038317, “Discovery of a Benzamide Derivative That Protects Pancreatic β-Cells against Endoplasmic Reticulum Stress” (J Med Chem, 2017) are Activity, inhibition and IC50 values, retold here.

The structures appear in SMILES notation. Activity calls are given as the source filed them. No cut-off for these calls is given here.

The test system of data set [1] is INS1. Put plainly: Protection against tunicamycin ER stress-induced suppression of PDX1 mRNA expression in rat INS-1 cells up to 1 uM after 24 hrs by qRT-PCR analysis. Type of data set: functional, cell-based. Put shortly:
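INS-1 cells were exposed to tunicamycin 0.1 μg/mL with compound or DMSO for 24 h. INS1, INS2, PDX1 and MafA mRNA were measured by qRT-PCR and normalized to cyclophilin A by the comparative Ct method. Triplicate wells, 3 independent experiments.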
(In general: Quantitative PCR measures a nucleic acid by following its amplification.)

In data set [2] the test system is INS1. Put plainly: Cytoprotective activity against tunicamycin ER stress-induced apoptosis in rat INS-1 cells assessed as inhibition of tunicamycin-induced cleaved caspase3 expression up to 1 uM after 24 hrs by Western blot analysis. Type of data set: functional, cell-based. Put shortly:
(§1)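 INS-1 cells, 8×10^5 per 60-mm dish, were exposed to tunicamycin 0.1 μg/mL plus compound or DMSO for 24 h. 20 μg lysate protein was run on 7% SDS-PAGE and immunoblotted for cleaved caspase-3 and PARP (1:1000), with α-tubulin as loading control; 3 independent experiments.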

In the next data set the test system is Mus musculus. Put plainly: Toxicity in STZ-induced diabetic C57BL/6 mouse model assessed as effect on alpha-cells at 5 mg/kg, ip administrated qd with streptozotocin for 5 days followed by compound administration alone for 2 more weeks by DAPI-staining based confocal microscopic analysis. Type of data set: organism-based. The following applies: in vivo, 120 h. Put shortly: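 At the end of treatment in the STZ mouse model, pancreases were formalin-fixed, paraffin-embedded and serially sectioned at 100 μm intervals. Six sections were stained for insulin and glucagon with DAPI counterstain and imaged by confocal microscopy. Insulin-positive cells demarcated islets; total islet area per section and cells per islet were quantified.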

For data set [3], the system named is INS1. Put plainly: Effect on CHOP mRNA level in rat INS-1 cells up to 10 uM after 8 hrs by qRT-PCR analysis. Type of data set: ADME, cell-based. The following applies: ins1, 8 h. Put shortly:
(§2)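 INS-1 cells, 4×10^5 per well, were exposed to tunicamycin 0.1 μg/mL with compound or DMSO for 8 h. qRT-PCR for ATF4, CHOP, Bip, GRP94, or spliced XBP1 using splicing-specific primers. Values were normalized to cyclophilin A by ΔΔCt and given as fold over untreated control. Triplicate wells, 3 independent experiments.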

For data set [4], the target named is T1, Eukaryotic translation initiation factor 2-alpha kinase 3 (Rattus norvegicus, UniProt Q9Z1Z1).
T1 sequence (Q9Z1Z1 whole entry): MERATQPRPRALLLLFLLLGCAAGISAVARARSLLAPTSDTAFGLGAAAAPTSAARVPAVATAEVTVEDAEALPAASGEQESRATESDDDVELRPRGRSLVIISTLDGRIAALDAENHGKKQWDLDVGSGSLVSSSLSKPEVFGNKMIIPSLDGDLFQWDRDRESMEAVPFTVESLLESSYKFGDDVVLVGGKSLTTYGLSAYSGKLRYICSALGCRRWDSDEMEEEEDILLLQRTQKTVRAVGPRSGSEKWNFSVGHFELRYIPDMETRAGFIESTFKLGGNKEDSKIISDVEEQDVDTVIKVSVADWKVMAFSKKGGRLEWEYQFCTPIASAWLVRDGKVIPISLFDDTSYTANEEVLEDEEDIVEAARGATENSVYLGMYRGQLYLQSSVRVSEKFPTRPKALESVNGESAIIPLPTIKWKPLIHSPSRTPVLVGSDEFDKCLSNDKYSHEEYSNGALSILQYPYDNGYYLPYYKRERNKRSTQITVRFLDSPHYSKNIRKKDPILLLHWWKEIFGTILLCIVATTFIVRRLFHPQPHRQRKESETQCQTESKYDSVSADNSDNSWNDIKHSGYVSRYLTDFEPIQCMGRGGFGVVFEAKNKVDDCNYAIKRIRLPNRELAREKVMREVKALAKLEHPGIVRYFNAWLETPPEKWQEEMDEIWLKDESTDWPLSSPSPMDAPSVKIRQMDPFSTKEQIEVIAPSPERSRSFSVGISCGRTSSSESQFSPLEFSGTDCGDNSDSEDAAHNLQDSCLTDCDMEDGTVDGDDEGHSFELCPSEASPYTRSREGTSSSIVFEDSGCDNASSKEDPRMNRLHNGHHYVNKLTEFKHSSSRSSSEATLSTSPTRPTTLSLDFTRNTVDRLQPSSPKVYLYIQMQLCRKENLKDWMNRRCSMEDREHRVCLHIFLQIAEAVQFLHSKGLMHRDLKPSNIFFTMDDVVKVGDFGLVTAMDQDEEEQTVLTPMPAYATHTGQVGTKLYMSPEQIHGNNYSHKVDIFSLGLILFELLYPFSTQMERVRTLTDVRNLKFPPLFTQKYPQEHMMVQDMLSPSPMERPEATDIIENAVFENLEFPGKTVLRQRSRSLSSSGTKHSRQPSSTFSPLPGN
Put plainly: Inhibition of PERK activation in rat INS-1 cells assessed as suppression of tunicamycin-induced CHOP mRNA expression after 8 hrs by qRT-PCR analysis. The data set is classed as cell-based. Put shortly: as §2

The target in data set [5] is T2, Cyclic AMP-dependent transcription factor ATF-6 alpha (Rattus norvegicus) (UniProt G3V909).
T2 sequence (whole entry): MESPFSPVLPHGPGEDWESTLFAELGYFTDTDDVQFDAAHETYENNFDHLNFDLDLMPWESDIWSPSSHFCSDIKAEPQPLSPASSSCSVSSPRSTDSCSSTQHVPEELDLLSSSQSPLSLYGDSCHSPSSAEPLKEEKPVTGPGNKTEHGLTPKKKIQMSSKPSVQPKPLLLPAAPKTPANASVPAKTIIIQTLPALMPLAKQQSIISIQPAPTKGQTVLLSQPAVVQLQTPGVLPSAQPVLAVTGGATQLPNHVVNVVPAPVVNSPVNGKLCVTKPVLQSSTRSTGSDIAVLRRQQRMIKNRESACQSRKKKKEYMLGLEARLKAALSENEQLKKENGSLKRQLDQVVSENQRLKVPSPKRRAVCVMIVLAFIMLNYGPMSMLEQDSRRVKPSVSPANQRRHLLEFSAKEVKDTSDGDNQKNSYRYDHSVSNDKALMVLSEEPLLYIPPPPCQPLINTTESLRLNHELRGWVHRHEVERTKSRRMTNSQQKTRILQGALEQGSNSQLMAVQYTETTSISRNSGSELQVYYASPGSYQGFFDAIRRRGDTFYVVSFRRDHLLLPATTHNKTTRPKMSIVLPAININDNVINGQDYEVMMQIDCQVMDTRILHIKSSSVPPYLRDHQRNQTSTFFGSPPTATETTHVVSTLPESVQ
Put plainly: Inhibition of tunicamycin ER stress-induced ATF6 activation in rat INS-1 cells assessed as suppression of increase in Bip mRNA levels up to 10 uM after 8 hrs by qRT-PCR analysis. Type of data set: cell-based. Put shortly:
as §2

The test system of data set [6] is INS1. Put plainly: Protection against tunicamycin ER stress-induced suppression of glucose-stimulated insulin secretion in rat INS-1 cells after 24 hrs by ELISA. The data set is classed as functional, cell-based. Put shortly:
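INS-1 cells were given tunicamycin 0.1 μg/mL and compound for 24 h, preincubated 1 h in KRBH (pH 7.4, 2% BSA) with 2.5 mM glucose, then given 1 h at low or high glucose. Secreted insulin was measured by ELISA and corrected for total protein (Bradford). Triplicate wells, three independent experiments.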
(In general: ELISA stands for enzyme-linked immunosorbent assay.)

For data set [7], the system named is INS1. Put plainly: Cytoprotective activity against tunicamycin ER stress-induced apoptosis in rat INS-1 cells assessed as inhibition of tunicamycin-induced cleaved PARP expression up to 1 uM after 24 hrs by Western blot analysis. Type of data set: functional, cell-based. Put shortly: as §1
(A western blot detects proteins with antibodies after separation by electrophoresis.)

In general, IC50 refers to the midpoint of a concentration-inhibition curve.

Consider `O=C(NCc1ccc(C(F)(F)F)cc1)c1cccc(CN2CCCCC2)c1`, for which the outcome in the data set on INS1 [1] and in the data set on INS1 [6] was Active. In addition, the inhibition entry (with INS1 [2]; in data set [5]; in the data set on INS1 [7]) was “Active” throughout. In addition, the Activity result with Mus musculus and in the data set with INS1 [3] was “Non-Toxic” throughout. In addition, the IC50 in data set [4] stood at 0.037 µM.
